# Rows were chosen to be rich in hits. Some 4.8% of all compounds tested hit in one or more screens of this group.
# STAT1 activator – STAT1 signaling activators, primary screen, cell-based, HTS, luciferase reporter; activation (% of control), % at 5.5 µM; AID 932, 2007; 2.6% of 200,000 active; NIH 3T3 STAT1-luciferase reporter, IFN-gamma, luminescence; 100% = IFN-gamma alone, no compound;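 active means activation above the screen-wide mean activation plus 3 SD, cut at about 130% in these data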
# APP 5UTR inh – inhibitors of APP translation via 5'UTR reporter, primary screen, APP 5'UTR luciferase, SH-SY5Y cells; SH-SY5Y APP 5'UTR-luciferase reporter, luminescence; inhibition, % at 2 µM; 0.82% of 190,000 active; AID 1285, 2008;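 active means inhibition above a set limit, derived from the sample mean plus 3 SD, cut at about 45% in these data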
# FLuc inh counter – firefly luciferase enzyme inhibitors, primary screen, artefact control for luciferase-based inhibitor screens, biochemical, luminescence, ATPLite | 10 min | AID 1006, 2008 | inhibition, % at 10 µM | Luciferin 4-monooxygenase (Photinus pyralis), P08659 | 1.5% of 200,000 active;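 active means inhibition above about 50% when tested at 10 µM, limit read from the data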
# Target sequence (P08659 whole entry, looked up): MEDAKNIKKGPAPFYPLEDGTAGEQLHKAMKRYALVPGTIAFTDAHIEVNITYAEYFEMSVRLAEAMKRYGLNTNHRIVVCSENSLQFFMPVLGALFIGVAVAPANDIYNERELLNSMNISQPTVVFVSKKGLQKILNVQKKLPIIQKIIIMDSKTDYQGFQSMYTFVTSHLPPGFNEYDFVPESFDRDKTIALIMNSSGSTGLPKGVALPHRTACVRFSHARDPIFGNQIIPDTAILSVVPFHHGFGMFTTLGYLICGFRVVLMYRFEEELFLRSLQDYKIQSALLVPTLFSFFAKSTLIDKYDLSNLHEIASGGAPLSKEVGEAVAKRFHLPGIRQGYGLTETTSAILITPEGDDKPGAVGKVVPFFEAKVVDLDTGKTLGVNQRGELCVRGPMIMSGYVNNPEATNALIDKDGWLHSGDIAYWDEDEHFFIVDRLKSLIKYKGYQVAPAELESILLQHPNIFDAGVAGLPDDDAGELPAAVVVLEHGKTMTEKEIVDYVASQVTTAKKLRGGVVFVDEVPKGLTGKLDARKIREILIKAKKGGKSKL
# FLuc stim CS – FLuc activators, initial screening, artefact control for FLuc-dependent activation tests, biochemical, ATPlite luminescence. ATPlite luciferase biochemical, 10 min; 0 = ATP-free wells, 1 = DMSO control. activation factor at 10 µM. 200,000 tested, under 10 active. AID 1027, 2008;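 active means luciferase activation factor, scaled between plate controls, of at least 2 with compound at 10 µM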
#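 System: luciferase plus luciferin reagent, cell-free; medium: PBS as buffer for the ATP substrate; dosing: test compounds dosed from 2 mM stocks in 100% DMSO; timing: 10 min post-reagent at room temperature; measured by: luminescence measurement of luciferase light output; evaluation: luciferase activation, seen as luminescence increase over controls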
# NF-kB neuron act – activators of NF-kB expression in neurons, primary screen, cell-based, HTS; human neuronal cells, NF-kB reporter expression; stronger effect = higher value; 1.6% of 190,000 active; fold change at 12.5 µM; in the data active means fold change above about 3.3
# APP 5'UTR act – activators of APP 5'UTR luciferase reporter, primary screen, SH-SY5Y cells; SH-SY5Y APP 5'UTR luciferase reporter, luminescence; zero percent = DMSO vehicle wells; activation, % at 2 µM; 1% of 190,000 active;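 active means activation above a set limit, based on mean plus 3 SD of controls, cut at about 140% in these data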
# STAT1 activ conf – STAT1 signaling activators, confirmation, cell-based, HTS, luciferase reporter; shares compounds with STAT1 activator; NIH 3T3 STAT1-luciferase reporter, IFN-gamma potentiation, luminescence; 100% = IFN-gamma EC80 alone, no compound; activation (% of control), % at 5.7 µM; 97% of 1,200 active; AID 1262, 2008;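 active means activation above a set limit carried over from the earlier primary STAT1 screen, cut at about 140% in these data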
# NFkB act STAT1ct – NF-kB reporter activators, TNF-alpha stimulated, counter-screen for STAT1 activator project, cell-based, HEK293T, luciferase luminescence; shares compounds with STAT1 activator; 100% = TNF-alpha with vehicle only; activation (% of control), % at 5.7 µM; 43% of 1,200 active;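 active means activation above the mean of solvent-only control wells plus 3 SD, set per campaign, cut at about 130% in these data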;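 further: TNF-alpha given at a submaximal dose yielding about 80% of full reporter signal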
# STAT3 act STAT1c – STAT3 reporter activation by STAT1 hits, confirmation, counter-screen for STAT1 activator project, U3A cells, luciferase, luminescence. 46% of 1,200 active. activation (% of control), % at 5.7 µM. AID 1316, 2008. IL-6; cells lack STAT1; 100 = IL-6 alone, no compound effect. shares compounds with STAT1 activator;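 active means activation above the solvent-only control well mean plus 3 SD, set per plate batch, cut at about 110% in these data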;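 further: higher means more STAT3 reporter activation so hits are non-selective activators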
# Numbers stand for hits; i = inactive; nt = no result shown.
SMILES,STAT1 activator,APP 5UTR inh,FLuc inh counter,FLuc stim CS,NF-kB neuron act,APP 5'UTR act,STAT1 activ conf,NFkB act STAT1ct,STAT3 act STAT1c
CCOc1ccc2nc(N3CCOCC3)nc(C)c2c1,155,i,i,i,3.8,i,181,i,i
O=S(=O)(Nc1ccccc1N1CCCCC1)c1ccc(F)cc1F,i,i,i,i,i,i,nt,nt,nt
COc1ccc(N(CC(=O)NC2CCCCC2)C(=O)CNC(=O)c2ccco2)cc1,i,i,i,i,i,i,nt,nt,nt
CC(=O)c1ccc(NC(=O)c2noc3c2CCCCC3)cc1,150.9,i,i,i,4.99,160.6,222.6,i,i
Oc1ccccc1N=Cc1sc2ccccc2c1Cl,i,i,i,i,i,i,nt,nt,nt
CCOC(=O)c1ccccc1N/C=C/C(=O)c1cccs1,i,i,i,i,i,i,nt,nt,nt
N#CCCCSC1=C(C#N)C(c2ccccc2Cl)CC(=O)N1 (stereo not given),i,i,i,i,i,i,nt,nt,nt
CCOC(=O)c1ccc(Nc2cnc3ccccc3n2)cc1,171.0,i,i,i,5,135.8,194.2,139.2,113.6
CCOCCCNC(=O)C(c1ccc(C)cc1)N(Cc1cccs1)C(=O)CNC(C)=O (stereo not given),i,i,i,i,i,i,nt,nt,nt
CC(C)c1ccc(N=C2NN=C(c3cccs3)CS2)cc1,153.2,i,50.1,i,i,169.2,194.7,i,111.1
CN(Cc1ccccc1F)c1nc(-c2cccs2)nc2ccccc12,i,i,i,i,i,i,nt,nt,nt
COc1ccc[nH]c1=O,i,i,i,i,i,i,nt,nt,nt
O=C(OCc1cncs1)c1cccs1,i,i,i,i,i,i,nt,nt,nt
Cn1cc(NC(=O)OCc2ccc(Cl)cc2)c(C(F)(F)F)n1,178.2,i,i,i,3.55,i,165.4,i,i
C#CCN1C(=O)S/C(=C/c2cc(C)n(CC)c2C)C1=O,199,i,i,i,i,i,239,134,i
COc1ccc(CNC(=O)C2COc3ccccc3O2)c(OC)c1 (stereo not given),i,i,i,i,i,i,nt,nt,nt
Cc1ccc(-c2cc(=O)c3cc(F)ccc3[nH]2)cc1,i,i,i,i,i,i,nt,nt,nt
O=C(CCl)Nc1ccc2c(c1)OCO2,i,i,i,i,i,i,nt,nt,nt
CN(C)CCNC(=S)Nc1ccc(Br)cc1,i,i,i,i,i,i,nt,nt,nt
C/C(=N/Nc1ccc(C(=O)O)cc1)c1ccc(O)c(O)c1O,i,i,i,i,i,i,nt,nt,nt
Cc1cc(NC(=O)COc2c(C)cccc2C)no1,i,i,i,i,i,i,nt,nt,nt
Cc1ccc(/C(N)=N/OC(=O)c2ccc3c(c2)OCO3)cc1,156,i,78,i,5,142,186,136,i
CC(=O)OCC(=O)Nc1ccc(SC(F)F)cc1,i,i,i,i,i,i,nt,nt,nt
C=CCNC(=O)c1cc(-c2ccc(Br)cc2)on1,160.3,i,i,i,i,i,170.6,i,i
CC(=O)c1ccc(NC(=O)/C(Cl)=C/c2ccccc2)cc1,153.8,i,i,i,6.42,167.8,199.6,i,115.2

# Source: PubChem BioAssay (several laboratories)
